What was measured:
[1] = Toxicity in po dosed Sprague-Dawley rat assessed as motor impairment by inverted screen test; assay type: organism-based; details: in vivo
Outline: (§1)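 Rats given compound orally (10 or 100 mg/kg), scored on inverted screen for motor impairment; plasma exposure measured; ≥4 rats/group, mean ± SEM; TD50 used with PTZ ED50 for protective index.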

Glutamate receptor 1 [2] = molecular target: T1, Glutamate receptor 1 (Homo sapiens, UniProt P42261); test: (§2) Antagonist activity at human iGluA1 receptor flop isoform expressed in CHO-S cells coexpressing TARP gamma-8 and human EAAT3 assessed as inhibition of glutamate-induced increase in intracellular calcium levels after 2 mins followed by cyclothiazide/glutamate addition by fluo-4 AM dye based fluorescence imaging plate reader method; assay type: cell-based
Outline: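 Transiently transfected CHO-S cells (human GluA1Q flop with TARP γ-8 and human EAAT3, DNA ratio 2:3), frozen, thawed, plated overnight at 37 °C; Fluo-4 AM loading 2 h at 22 °C. Compound added, then 2 min later glutamate (5 μM final); cyclothiazide (20 μM) plus glutamate (45 μM) 2 min after. FLIPR Ca2+ read; inhibition relative to 167 μM nonselective antagonist and buffer baseline; four-parameter logistic IC50; mean ± SEM, n ≥ 2.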

Glutamate receptor 1 [3] = molecular target: T1, Glutamate receptor 1; test: as §2, with “gamma-2” for “gamma-8 and human EAAT3”; assay type: cell-based
Glutamate receptor 1 [4] = molecular target: T1, Glutamate receptor 1; test: Antagonist activity at human iGluA1 receptor flip isoform expressed in CHO-S cells assessed as inhibition of glutamate-induced increase in intracellular calcium levels after 2 mins followed by cyclothiazide/glutamate addition by fluo-4 NW dye based fluorescence imaging plate reader method; assay type: cell-based
[5] = AUC in rat at 1 mg/kg, iv; assay type: ADME, organism-based; details: in vivo
Outline: (§3)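 Rats dosed 1 mg/kg iv or 3 mg/kg po; plasma concentration–time profiles give AUC, CL, Vdss, Cmax, Tmax and absolute oral bioavailability; mean and SEM, n = 3.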

[6] = Clearance in rat; assay type: ADME, organism-based; details: in vivo
Cytochrome P450 1A2 = molecular target: T2, Cytochrome P450 1A2 (Homo sapiens, UniProt P05177); test: Inhibition of human CYP1A2; assay type: ADME
T2 sequence (P05177 whole entry): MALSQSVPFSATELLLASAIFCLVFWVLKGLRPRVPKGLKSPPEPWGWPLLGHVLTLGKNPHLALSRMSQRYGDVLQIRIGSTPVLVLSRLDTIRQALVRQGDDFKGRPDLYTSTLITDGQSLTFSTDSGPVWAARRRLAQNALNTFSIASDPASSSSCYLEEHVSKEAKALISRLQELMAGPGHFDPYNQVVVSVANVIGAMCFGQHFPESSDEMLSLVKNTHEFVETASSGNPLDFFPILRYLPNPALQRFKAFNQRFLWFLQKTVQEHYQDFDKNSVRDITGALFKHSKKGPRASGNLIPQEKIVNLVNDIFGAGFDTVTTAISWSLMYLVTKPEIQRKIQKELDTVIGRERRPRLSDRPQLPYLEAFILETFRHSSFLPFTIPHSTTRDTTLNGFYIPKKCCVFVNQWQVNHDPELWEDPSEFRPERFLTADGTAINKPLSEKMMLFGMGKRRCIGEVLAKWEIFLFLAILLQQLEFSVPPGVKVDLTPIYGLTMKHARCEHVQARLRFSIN

Rattus norvegicus [7] = test: Anticonvulsant activity in po dosed Sprague-Dawley rat assessed as inhibition of pentylenetetrazole-induced clonic convulsions administered 30 mins prior to PTZ dosing measured over 30 mins; assay type: functional
[8] = Oral bioavailability in rat at 3 mg/kg; assay type: ADME, organism-based; details: in vivo; outline: as §3
[9] = Volume of distribution at steady state in rat at 1 mg/kg, iv; assay type: ADME, organism-based; details: in vivo, read-out: Vdss; outline: as §3
[10] = Clearance in rat at 1 mg/kg, iv; assay type: ADME, organism-based; details: in vivo; outline: as §3
[11] = AUC in rat at 3 mg/kg, po; assay type: ADME, organism-based; details: in vivo; outline: as §3
[12] = Tmax in rat at 3 mg/kg, po; assay type: ADME, organism-based; details: in vivo; outline: as §3
[13] = Cmax in rat at 3 mg/kg, po; assay type: ADME, organism-based; design: dose 3 mg/kg, route oral; details: in vivo; outline: as §3
Rattus norvegicus [14] = species on record: Rattus norvegicus; test: Potency index, ratio of perampanel ED50 to compound ED50 for inhibition of pentylenetetrazole-induced clonic convulsions in Sprague-Dawley rat; assay type: functional
Rattus norvegicus [15] = test: Anticonvulsant activity in po dosed Sprague-Dawley rat assessed as inhibition of pentylenetetrazole-induced clonic convulsions at 1 mg/kg administered 30 mins prior to PTZ dosing measured over 30 mins; assay type: functional
Rattus norvegicus [16] = test: Anticonvulsant activity in po dosed Sprague-Dawley rat assessed as inhibition of pentylenetetrazole-induced clonic convulsions at 3 mg/kg administered 30 mins prior to PTZ dosing measured over 30 mins; assay type: functional
Rattus norvegicus [17] = test: Anticonvulsant activity in po dosed Sprague-Dawley rat assessed as inhibition of pentylenetetrazole-induced clonic convulsions at 10 mg/kg administered 30 mins prior to PTZ dosing measured over 30 mins; assay type: functional
Plasma [18] = test: Plasma concentration in Sprague-Dawley rat at 30 mg/kg, po; assay type: ADME, organism-based; details: in vivo
Plasma [19] = test: Plasma concentration in Sprague-Dawley rat at 1 mg/kg, po; assay type: ADME, organism-based; details: in vivo
Plasma [20] = test: Plasma concentration in Sprague-Dawley rat at 3 mg/kg, po; assay type: ADME, organism-based; details: in vivo
Plasma [21] = test: Plasma concentration in Sprague-Dawley rat at 10 mg/kg, po; assay type: ADME, organism-based; details: in vivo
Rattus norvegicus [22] = test: Receptor occupancy at TARP gamma-8 containing AMPA receptor in Sprague-Dawley rat at 1 mg/kg, po administered 30 mins prior to addition of 6-[2-Ethoxyethyl-[4-(2-pyridyl)thiazol-2-yl]amino]-3H-1,3-benzothiazol-2-one measured after 40 mins by […]; assay type: functional
Rattus norvegicus [23] = test: Receptor occupancy at TARP gamma-8 containing AMPA receptor in Sprague-Dawley rat at 3 mg/kg, po administered 30 mins prior to addition of 6-[2-Ethoxyethyl-[4-(2-pyridyl)thiazol-2-yl]amino]-3H-1,3-benzothiazol-2-one measured after 40 mins by […]; assay type: functional
Rattus norvegicus [24] = test: Receptor occupancy at TARP gamma-8 containing AMPA receptor in Sprague-Dawley rat at 10 mg/kg, po administered 30 mins prior to addition of 6-[2-Ethoxyethyl-[4-(2-pyridyl)thiazol-2-yl]amino]-3H-1,3-benzothiazol-2-one measured after 40 mins by […]; assay type: functional
Rattus norvegicus [25] = test: Receptor occupancy at TARP gamma-8 containing AMPA receptor in Sprague-Dawley rat at 30 mg/kg, po administered 30 mins prior to addition of 6-[2-Ethoxyethyl-[4-(2-pyridyl)thiazol-2-yl]amino]-3H-1,3-benzothiazol-2-one measured after 40 mins by […]; assay type: functional
Brain [26] = test: Drug uptake in Sprague-Dawley rat brain at 1 mg/kg, po; assay type: ADME, organism-based; details: in vivo
Outline: (§4)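 Rats dosed orally 1–30 mg/kg 30 min before iv bolus of non-radiolabelled tracer; brain taken 40 min after tracer; tracer in hippocampus (total binding) and cerebellum (null region) quantified by LC-MS/MS; occupancy by ratio method; brain exposure measured; n = 4 per group, mean ± SEM.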

Brain [27] = test: Drug uptake in Sprague-Dawley rat brain at 3 mg/kg, po; assay type: ADME, organism-based; details: in vivo; outline: as §4
Brain [28] = test: Drug uptake in Sprague-Dawley rat brain at 10 mg/kg, po; assay type: ADME, organism-based; details: in vivo; outline: as §4
Brain [29] = test: Drug uptake in Sprague-Dawley rat brain at 30 mg/kg, po; assay type: ADME, organism-based; details: in vivo; outline: as §4
Plasma [30] = test: Plasma concentration in Sprague-Dawley rat at 100 mg/kg, po; assay type: ADME, organism-based; details: in vivo; outline: as §1
Rattus norvegicus [31] = test: Toxicity in Sprague-Dawley rat assessed as motor impairment up to 100 mg/kg, po by inverted screen test; assay type: organism-based; details: in vivo; outline: as §1
Rattus norvegicus [32] = test: Protective index, ratio of TD50 for motor impairment to ED50 for inhibition of pentylenetetrazole-induced clonic convulsions in po dosed Sprague-Dawley rat
Outline: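 PI = inverted screen TD50 divided by PTZ ED50. For the ED50, rats were dosed orally 30 min before PTZ (35 mg/kg, sc), with n = 10 per group. Read-out was % block of clonic convulsions; ED50 given with 95% confidence limits.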

T1 sequence (P42261 whole entry, canonical isoform): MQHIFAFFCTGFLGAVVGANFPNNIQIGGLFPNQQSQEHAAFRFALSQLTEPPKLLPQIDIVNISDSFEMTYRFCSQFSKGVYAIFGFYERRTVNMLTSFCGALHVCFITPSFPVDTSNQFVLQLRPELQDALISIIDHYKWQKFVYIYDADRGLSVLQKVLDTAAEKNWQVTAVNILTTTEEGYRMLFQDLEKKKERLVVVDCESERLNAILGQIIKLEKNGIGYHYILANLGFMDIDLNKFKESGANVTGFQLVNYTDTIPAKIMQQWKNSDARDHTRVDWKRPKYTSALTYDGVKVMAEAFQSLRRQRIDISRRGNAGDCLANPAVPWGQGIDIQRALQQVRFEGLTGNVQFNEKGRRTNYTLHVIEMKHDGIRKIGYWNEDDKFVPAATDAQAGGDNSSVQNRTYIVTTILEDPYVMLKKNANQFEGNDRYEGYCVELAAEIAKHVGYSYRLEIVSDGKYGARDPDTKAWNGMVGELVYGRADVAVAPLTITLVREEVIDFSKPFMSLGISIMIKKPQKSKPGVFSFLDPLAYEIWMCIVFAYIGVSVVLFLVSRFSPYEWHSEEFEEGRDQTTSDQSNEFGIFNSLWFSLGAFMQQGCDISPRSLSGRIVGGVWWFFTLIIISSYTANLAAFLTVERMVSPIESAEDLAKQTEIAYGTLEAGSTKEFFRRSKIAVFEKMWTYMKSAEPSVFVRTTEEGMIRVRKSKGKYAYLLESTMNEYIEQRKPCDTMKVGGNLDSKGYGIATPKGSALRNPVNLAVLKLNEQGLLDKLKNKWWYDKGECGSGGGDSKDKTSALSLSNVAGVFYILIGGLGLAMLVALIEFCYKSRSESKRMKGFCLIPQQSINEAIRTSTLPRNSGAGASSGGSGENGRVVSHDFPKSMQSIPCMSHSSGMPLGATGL

- IC50 (Glutamate receptor 1 [2]): 65.3 nM
- IC50 (Glutamate receptor 1 [3]): 68.5 µM
- IC50 (Glutamate receptor 1 [4]): 83.3 µM
- AUC [5]: 1470 ng·h/mL
- clearance [6]: 11.4 mL/min/kg
- IC50 (Cytochrome P450 1A2): > 10 µM
- bioavailability [8]: 97%
- Vd [9]: 1.28 L/kg
- clearance [10]: 11.4 mL/min/kg
- AUC [11]: 4220 ng·h/mL
- Tmax [12]: 1.3 h
- Cmax [13]: 628 ng/mL
- Cp (Plasma [18]): 1780 ng/mL
- Cp (Plasma [19]): 377 ng/mL
- Cp (Plasma [20]): 1269 ng/mL
- Cp (Plasma [21]): 3360 ng/mL
- Drug uptake (Brain [26]): 133 ng/g
- Drug uptake (Brain [27]): 477 ng/g
- Drug uptake (Brain [28]): 1526 ng/g
- Drug uptake (Brain [29]): 2400 ng/g
- Cp (Plasma [30]): 8342 ng/mL
SMILES: C[C@@H](c1ccc2[nH]c(=O)sc2c1)c1ccn(-c2ccc(OCCO)cn2)n1
- TD50 [1]: 3.8 mg/kg
- ED50 (Rattus norvegicus [7]): 1.7 mg/kg
- inhibition (Rattus norvegicus [7]): Dose-dependent effect
- Ratio ED50 (Rattus norvegicus [14]): 10
- inhibition in vivo at 1 mg/kg (Rattus norvegicus [15]): 40%
- inhibition in vivo at 3 mg/kg (Rattus norvegicus [16]): 80%
- inhibition in vivo at 10 mg/kg (Rattus norvegicus [17]): 100%
- Occ (Rattus norvegicus [22]): 45%
- Occ (Rattus norvegicus [23]): 69%
- Occ (Rattus norvegicus [24]): 68%
- Occ (Rattus norvegicus [25]): 96%
- Activity (Rattus norvegicus [31]): Non-toxic
- Ratio TD50/ED50 (Rattus norvegicus [32]): >58

Source: ChEMBL document CHEMBL3822422, “Discovery of the First α-Amino-3-hydroxy-5-methyl-4-isoxazolepropionic Acid (AMPA) Receptor Antagonist Dependent upon Transmembrane AMPA Receptor Regulatory Protein (TARP) γ-8” (J Med Chem, 2016)
